# Assay results published in ChEMBL document CHEMBL1150864, “Antimalarial compounds from Rhaphidophora decursiva” (J Nat Prod, 2001).
# Legend:
# [1] = Selectivity index, ratio of ED50 for human KB cells to IC50 for chloroquine-resistant Plasmodium falciparum W2; type: functional
# [2] = tested on: Plasmodium falciparum; assay: Antiplasmodial activity against chloroquine-sensitive Plasmodium falciparum D6 by [3H]hypoxanthine uptake; type: functional, organism-based
# How it was run: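 P. falciparum D6 kept in type A+ human erythrocytes (RPMI-1640, NaHCO3, HEPES, hypoxanthine, 10% Albumax II) under 5% O2/5% CO2/90% N2 at 37 °C. Plated at 0.5-1% parasitemia, 1% hematocrit with serial dilutions from 4 mg/mL stock, triplicate; 24 h, then 0.5 μCi [3H]hypoxanthine for 18 h more. Scintillation counting; IC50 by nonlinear regression versus zero-drug controls.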
# [3] = tested on: Plasmodium falciparum; assay: Antiplasmodial activity against chloroquine-resistant Plasmodium falciparum W2 by [3H]hypoxanthine uptake; type: functional, organism-based
# How it was run: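 P. falciparum W2 grown in type A+ human erythrocytes in RPMI-1640 with NaHCO3, HEPES, hypoxanthine and 10% Albumax II, 5% O2/5% CO2/90% N2, 37 °C. Samples from 4 mg/mL stock tested in triplicate at 0.5-1% parasitemia, 1% hematocrit. After 24 h, 0.5 μCi [3H]hypoxanthine added for 18 h more; IC50 by nonlinear regression, zero-drug controls as 100%.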
# [4] = Cytotoxicity against human KB cells after 72 hrs; type: cell-based; conditions: read-out: ED50
# [5] = Selectivity index, ratio of ED50 for human KB cells to IC50 for chloroquine-sensitive Plasmodium falciparum D6; type: functional
SMILES,"IC50 ([2]; D6, 42 h) [µg/mL]",Selectivity Index [1],IC50 ([2]; D6) [µg/mL],IC50 [3] [µg/mL],CC50 at 72 h [4] [µg/mL],Selectivity Index [5]
C=C[C@H]1CN2CC[C@H]1C[C@H]2[C@H](O)c1ccnc2ccc(OC)cc12 [QUININE],–,>490,0.009,0.041,> 20,>2000
COc1cc([C@@H]2OC[C@H]3[C@@H]2CO[C@H]3c2ccc(O)c(OC)c2)ccc1O [(-)-PINORESINOL],> 10,–,–,–,–,–
C[C@@H]1CC[C@H]2[C@@H](C)C(=O)O[C@@H]3O[C@@]4(C)CC[C@@H]1[C@]32OO4 [ARTEMISININ],–,>10000,–,0.002,> 20,>10000
C/C=C/c1cc(OC)c(O[C@H](C)[C@@H](O)c2cc(OC)c(OC)c(OC)c2)c(OC)c1 (relative stereo) [POLYSYPHORIN],–,6,0.404,0.368,2,5
COc1cc(O)cc2c1C(=O)OOC(C)CCCCC/C=C/2 (stereo unspecified) [RHAPHIDECURPEROXIN],–,1,0.54,0.42,4,0.7
COc1cc([C@H]2OC[C@H]3[C@@H]2CO[C@@H]3c2cc(OC)c(O)c(OC)c2)ccc1O,> 10,–,–,–,–,–
COc1cc([C@H]2O[C@@H](c3cc(OC)c(OC)c(OC)c3)[C@H](C)[C@H]2C)cc(OC)c1OC [EPIGRANDISIN],–,4,> 10,3.34,16,<2
COc1cc([C@@H]2O[C@@H](c3cc(OC)c(OC)c(OC)c3)[C@H](C)[C@H]2C)cc(OC)c1OC [GRANDISIN],–,8,1.51,1.48,14,7
C=CCc1cc(OC)c(O[C@H](C)[C@@H](O)c2cc(OC)c(OC)c(OC)c2)c(OC)c1 [RHAPHIDECURSINOL B],–,2,5.37,4.68,10,1

# Further lines, with some results ahead:
"IC50 ([2]; D6, 42 h) [µg/mL]",SMILES,Selectivity Index [1],IC50 ([2]; D6) [µg/mL],IC50 [3] [µg/mL],CC50 at 72 h [4] [µg/mL],Selectivity Index [5]
> 10,CCCCCC1(O)OC(=O)C(C)=C1C (stereo unspecified),–,–,–,–,–
> 10,COc1cc([C@H]2OC[C@@H]3C(=O)OC[C@@H]32)cc(OC)c1O,–,–,–,–,–
> 10,COc1cc([C@@H]2OC[C@@H]3[C@H]2CO[C@H]3c2cc(OC)c(O)c(OC)c2)cc(OC)c1O,–,–,–,–,–
> 10,CCCCNC(=O)c1ccccc1,–,–,–,–,–
> 10,CC(=O)/C=C/[C@@]1(O)C(C)=CC(=O)CC1(C)C,–,–,–,–,–
